Tests used:
Rattus norvegicus [1] = organism: Rattus norvegicus; assay: Tissue (spleen) distribution in Albino male CD rats after 60 minutes expressed as percent of injected dose per gram of organ.; type: ADME, organism-based; conditions: in vivo, 1 h
Rattus norvegicus [2] = organism: Rattus norvegicus; assay: Tissue (testicle) distribution in Albino male CD rats after 30 minutes expressed as percent of injected dose per gram of organ.; type: ADME, organism-based; conditions: in vivo, 0.5 h
Method in brief: (§1)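 Male albino CD rats (225-250 g) received the 11C-labelled radioligand in saline by tail-vein injection. Three rats per time point were decapitated under light ether anaesthesia at 5, 15, 30, 60 or 90 min. Blood was collected heparinized and plasma separated by centrifugation. The pituitary was dissected from the brain. Lung, liver (three-lobe pieces) and right deltoid muscle were sampled, washed in cold saline, gamma-counted and weighed. Results are %I.D./g.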

Rattus norvegicus [3] = organism: Rattus norvegicus; assay: Tissue (testicle) distribution in Albino male CD rats after 60 minutes expressed as percent of injected dose per gram of organ.; type: ADME, organism-based; conditions: in vivo, 1 h; method in brief: as §1
Rattus norvegicus [4] = organism: Rattus norvegicus; assay: Tissue (testicle) distribution in Albino male CD rats after 90 minutes expressed as percent of injected dose per gram of organ.; type: ADME, organism-based; conditions: in vivo, 1.5 h
Rattus norvegicus [5] = organism: Rattus norvegicus; assay: Tissue (kidney) distribution in Albino male CD rats after 30 minutes expressed as percent of injected dose per gram of organ.; type: ADME, organism-based; conditions: in vivo, 0.5 h
Method in brief: (§2)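 Radioligand given in saline into tail vein of male albino CD rats (225-250 g); 100-200 µCi per animal, 1-2 Ci/µmol at injection depending on radioligand. Three rats per time point were decapitated under light ether anaesthesia. Blood, plasma, brain regions and washed organs were weighed and gamma-counted. Uptake is %I.D./g tissue, mean ± SD.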

Rattus norvegicus [6] = organism: Rattus norvegicus; assay: Tissue (kidney) distribution in Albino male CD rats after 5 minutes expressed as percent of injected dose per gram of organ.; type: ADME, organism-based; conditions: in vivo; method in brief: as §2
Rattus norvegicus [7] = organism: Rattus norvegicus; assay: Tissue (liver) distribution in Albino male CD rats after 5 minutes expressed as percent of injected dose per gram of organ.; type: ADME, organism-based; conditions: in vivo; method in brief: as §1
Rattus norvegicus [8] = organism: Rattus norvegicus; assay: Tissue (liver) distribution in Albino male CD rats after 60 minutes expressed as percent of injected dose per gram of organ.; type: ADME, organism-based; conditions: in vivo, 1 h; method in brief: as §1
[9] = biological target: Translocator protein (Rattus norvegicus) (UniProt P16257); assay: Tissue (lung) concentration of radioactivity at 30 min post-injection into Albino male CD rats after pretreatment with cold PK 11195.; type: functional
Method in brief: (§3)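 Blocking study in male albino CD rats, five per group. Immediately before the 11C radioligand (in saline, i.v. tail vein), rats received 30 µL tail-vein PK 11195 (5 mg/kg; 1.4-1.6 mg) in DMSO:EtOH 1:1, or vehicle. Rats were decapitated at 30 min. Tissues were dissected, washed, gamma-counted and weighed as in the biodistribution study. Results are %I.D./g.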

Rattus norvegicus [10] = organism: Rattus norvegicus; assay: Tissue (lung) distribution in Albino male CD rats after 30 minutes expressed as percent of injected dose per gram of organ.; type: ADME, organism-based; conditions: in vivo, 0.5 h; method in brief: as §1
[11] = biological target: Translocator protein (Rattus norvegicus) (UniProt P16257); assay: Tissue (muscle) concentration of radioactivity at 30 min post-injection into Albino male CD rats after pretreatment with cold PK 11195.; type: functional; method in brief: as §3
Rattus norvegicus [12] = organism: Rattus norvegicus; assay: Tissue (blood) distribution in Albino male CD rats after 15 minutes expressed as percent of injected dose per gram of organ.; type: ADME, organism-based; conditions: in vivo, 0.25 h; method in brief: as §2
Rattus norvegicus [13] = organism: Rattus norvegicus; assay: Tissue (adrenal gland) distribution in Albino male CD rats after 30 minutes expressed as percent of injected dose per gram of organ.; type: ADME, organism-based; conditions: in vivo, 0.5 h; method in brief: as §2
Rattus norvegicus [14] = organism: Rattus norvegicus; assay: Tissue (adrenal gland) distribution in Albino male CD rats after 5 minutes expressed as percent of injected dose per gram of organ.; type: ADME, organism-based; conditions: in vivo; method in brief: as §2
Rattus norvegicus [15] = organism: Rattus norvegicus; assay: Tissue (spleen) distribution in Albino male CD rats after 30 minutes expressed as percent of injected dose per gram of organ.; type: ADME, organism-based; conditions: in vivo, 0.5 h; method in brief: as §1
Rattus norvegicus [16] = organism: Rattus norvegicus; assay: Tissue (muscle) distribution in Albino male CD rats after 30 minutes expressed as percent of injected dose per gram of organ.; type: ADME, organism-based; conditions: in vivo, 0.5 h; method in brief: as §1
Rattus norvegicus [17] = organism: Rattus norvegicus; assay: Tissue (muscle) distribution in Albino male CD rats after 5 minutes expressed as percent of injected dose per gram of organ.; type: ADME, organism-based; conditions: in vivo; method in brief: as §1
Rattus norvegicus [18] = organism: Rattus norvegicus; assay: Tissue (cortex) distribution in Albino male CD rats after 15 minutes expressed as percent of injected dose per gram of organ.; type: ADME, organism-based; conditions: in vivo, 0.25 h; method in brief: as §2
Rattus norvegicus [19] = organism: Rattus norvegicus; assay: Tissue (cortex) distribution in Albino male CD rats after 90 minutes expressed as percent of injected dose per gram of organ.; type: ADME, organism-based; conditions: in vivo, 1.5 h; method in brief: as §2
Rattus norvegicus [20] = organism: Rattus norvegicus; assay: Tissue (heart) concentration of radioactivity at 30 min post-injection into Albino male CD rats with vehicle.; type: ADME, organism-based; conditions: in vivo, 0.5 h
Method in brief: (§4)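 Separate groups of five rats received tail-vein PK 11195 (1.4-1.6 mg; 5 mg/kg) in 30 µL DMSO:EtOH 1:1, or vehicle alone, immediately before iv radioligand (90-170 µCi in saline, 0.9-1 Ci/µmol). Rats were decapitated at 30 min and tissues gamma-counted; values are %I.D./g.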

[21] = biological target: Translocator protein (Rattus norvegicus) (UniProt P16257); assay: Tissue (adrenal gland) concentration of radioactivity at 30 min post-injection into Albino male CD rats after pretreatment with cold PK 11195.; type: functional, tissue-based; method in brief: as §4
Rattus norvegicus [22] = organism: Rattus norvegicus; assay: Tissue (muscle) distribution in Albino male CD rats after 60 minutes expressed as percent of injected dose per gram of organ.; type: ADME, organism-based; conditions: in vivo, 1 h; method in brief: as §1
[23] = biological target: Translocator protein (Rattus norvegicus) (UniProt P16257); assay: Tissue (pituitary) concentration of radioactivity at 30 min post-injection into Albino male CD rats after pretreatment with cold PK 11195.; type: functional, tissue-based; conditions: Pituitary gland; method in brief: as §3
Rattus norvegicus [24] = organism: Rattus norvegicus; assay: Tissue (pituitary) concentration of radioactivity at 30 min post-injection into Albino male CD rats with vehicle.; type: ADME, organism-based, Pituitary gland; conditions: in vivo, 0.5 h; method in brief: as §3
Rattus norvegicus [25] = organism: Rattus norvegicus; assay: Tissue (pituitary) distribution in Albino male CD rats after 30 minutes expressed as percent of injected dose per gram of organ.; type: ADME, organism-based, Pituitary gland; conditions: in vivo, 0.5 h; method in brief: as §1
Rattus norvegicus [26] = organism: Rattus norvegicus; assay: Tissue (pituitary) distribution in Albino male CD rats after 5 minutes expressed as percent of injected dose per gram of organ.; type: ADME, organism-based, Pituitary gland; conditions: in vivo; method in brief: as §1
Rattus norvegicus [27] = organism: Rattus norvegicus; assay: Tissue (plasma) distribution in Albino male CD rats after 30 minutes expressed as percent of injected dose per gram of organ.; type: ADME, organism-based; conditions: in vivo, 0.5 h; method in brief: as §1
Rattus norvegicus [28] = organism: Rattus norvegicus; assay: Tissue (plasma) distribution in Albino male CD rats after 5 minutes expressed as percent of injected dose per gram of organ.; type: ADME, organism-based; conditions: in vivo; method in brief: as §1
[29] = biological target: Translocator protein (Rattus norvegicus) (UniProt P16257); assay: Tissue (spleen) concentration of radioactivity at 30 min post-injection into Albino male CD rats after pretreatment with cold PK 11195.; type: functional, tissue-based; method in brief: as §3
Rattus norvegicus [30] = organism: Rattus norvegicus; assay: Tissue (heart) distribution in Albino male CD rats after 30 minutes expressed as percent of injected dose per gram of organ.; type: ADME, organism-based; conditions: in vivo, 0.5 h; method in brief: as §2
Rattus norvegicus [31] = organism: Rattus norvegicus; assay: Tissue (heart) distribution in Albino male CD rats after 60 minutes expressed as percent of injected dose per gram of organ.; type: ADME, organism-based; conditions: in vivo, 1 h; method in brief: as §2
Rattus norvegicus [32] = organism: Rattus norvegicus; assay: Tissue (intestine) distribution in Albino male CD rats after 5 minutes expressed as percent of injected dose per gram of organ.; type: ADME, organism-based; conditions: in vivo; method in brief: as §2
Rattus norvegicus [33] = organism: Rattus norvegicus; assay: Tissue (intestine) distribution in Albino male CD rats after 60 minutes expressed as percent of injected dose per gram of organ.; type: ADME, organism-based; conditions: in vivo, 1 h; method in brief: as §2
[34] = biological target: Translocator protein (Rattus norvegicus) (UniProt P16257); assay: Tissue (kidney) concentration of radioactivity at 30 min post-injection into Albino male CD rats after pretreatment with cold PK 11195.; type: functional, tissue-based; method in brief: as §4
Rattus norvegicus [35] = organism: Rattus norvegicus; assay: Tissue (blood) distribution in Albino male CD rats after 90 minutes expressed as percent of injected dose per gram of organ.; type: ADME, organism-based; conditions: in vivo, 1.5 h; method in brief: as §2
Rattus norvegicus [36] = organism: Rattus norvegicus; assay: Tissue (cerebellum) distribution in Albino male CD rats after 5 minutes expressed as percent of injected dose per gram of organ.; type: ADME, organism-based; conditions: in vivo; method in brief: as §2
[37] = biological target: Translocator protein (Rattus norvegicus) (UniProt P16257); assay: Tissue (liver) concentration of radioactivity at 30 min post-injection into Albino male CD rats after pretreatment with cold PK 11195.; type: functional, tissue-based; method in brief: as §4
Rattus norvegicus [38] = organism: Rattus norvegicus; assay: Tissue (lung) distribution in Albino male CD rats after 15 minutes expressed as percent of injected dose per gram of organ.; type: ADME, organism-based; conditions: in vivo, 0.25 h; method in brief: as §1
Rattus norvegicus [39] = organism: Rattus norvegicus; assay: Tissue (intestine) distribution in Albino male CD rats after 15 minutes expressed as percent of injected dose per gram of organ.; type: ADME, organism-based; conditions: in vivo, 0.25 h; method in brief: as §2

Translocator protein (Rattus norvegicus), sequence (P16257 whole entry, looked up): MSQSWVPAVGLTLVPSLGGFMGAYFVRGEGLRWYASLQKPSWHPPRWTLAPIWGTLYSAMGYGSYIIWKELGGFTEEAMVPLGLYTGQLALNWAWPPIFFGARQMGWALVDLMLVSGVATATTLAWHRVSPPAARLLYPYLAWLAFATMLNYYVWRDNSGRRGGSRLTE

I.D./g (Rattus norvegicus [1]): 1.55%
I.D./g (Rattus norvegicus [2]): 0.13%
I.D./g (Rattus norvegicus [3]): 0.15%
I.D./g (Rattus norvegicus [4]): 0.2%
I.D./g (Rattus norvegicus [5]): 1.05%
I.D./g (Rattus norvegicus [6]): 0.79%
I.D./g (Rattus norvegicus [7]): 0.37%
I.D./g (Rattus norvegicus [8]): 0.41%
I.D./g [9]: < 0.05%
I.D./g (Rattus norvegicus [10]): 2%
I.D./g [11]: > 0.02%
I.D./g (Rattus norvegicus [12]): 0.09%
I.D./g (Rattus norvegicus [13]): 2.99%
I.D./g (Rattus norvegicus [14]): 0.77%
I.D./g (Rattus norvegicus [15]): 1.46%
I.D./g (Rattus norvegicus [16]): 0.26%
I.D./g (Rattus norvegicus [17]): 0.19%
I.D./g (Rattus norvegicus [18]): 0.17%
I.D./g (Rattus norvegicus [19]): 0.05%
I.D./g (Rattus norvegicus [20]): 0.35%
I.D./g [21]: < 0.17%
I.D./g (Rattus norvegicus [22]): 0.14%
I.D./g [23]: > 0.09%
I.D./g (Rattus norvegicus [24]): 0.11%
I.D./g (Rattus norvegicus [25]): 0.3%
I.D./g (Rattus norvegicus [26]): 0.33%
I.D./g (Rattus norvegicus [27]): 0.06%
I.D./g (Rattus norvegicus [28]): 0.16%
I.D./g [29]: < 0.02%
I.D./g (Rattus norvegicus [30]): 2.58%
I.D./g (Rattus norvegicus [31]): 2.09%
I.D./g (Rattus norvegicus [32]): 0.3%
I.D./g (Rattus norvegicus [33]): 0.62%
I.D./g [34]: < 0.05%
I.D./g (Rattus norvegicus [35]): 0.04%
I.D./g (Rattus norvegicus [36]): 0.25%
I.D./g [37]: < 0.16%
I.D./g (Rattus norvegicus [38]): 3.32%
I.D./g (Rattus norvegicus [39]): 0.78%
SMILES: Cc1c(C(=O)N(C)Cc2ccccc2)nc2ccccc2c1-c1ccccc1

From ChEMBL document CHEMBL1134346, “Labeling and evaluation of N-[11C]methylated quinoline-2-carboxamides as potential radioligands for visualization of peripheral benzodiazepine receptors” (J Med Chem, 2001)
